Reference: paper PMC3390238 (Science Translational Medicine, 2012)
Like-named read-outs stand apart in the source and are kept apart here. Values belong to the molecule of their own block, whether it stands above or below them. Positions of bridges follow the written chain, without caps; N, C: chain ends. Non-standard residues stand in square brackets, D forms with d. Residues, ends and D or L forms follow the SMILES beside them. hArg = N=C(N)NCCCC[C@H](N)C(=O)O; Mpa = O=C(O)CCS

Assays:
[1] = test system: platelet adhesion/aggregation to collagen; assay: Platelet adhesion/aggregation to collagen; format: cell-based, human
αIIbβ3 [2] = molecular target: T1, αIIbβ3 (Homo sapiens, UniProt P05106+P08514); assay: Platelet adhesion to immobilized fibrinogen screening assay; format: cell-based; conditions: for inhibition of platelet adhesion to fibrinogen: mean ± SD, five experiments
αIIbβ3 [3] = molecular target: T1, αIIbβ3; assay: ADP-induced platelet aggregation of platelet-rich plasma; format: cell-based
mouse platelets = assay: ADP-induced mouse platelet aggregation; format: cell-based
rat platelets = assay: ADP-induced rat platelet aggregation; format: cell-based
αVβ3 = αVβ3 (Homo sapiens, UniProt P05106+P06756); assay: αVβ3-mediated HEK293 cell adhesion to vitronectin; format: cell-based
αIIbβ3 [4] = molecular target: T1, αIIbβ3; assay: αIIbβ3-mediated HEK293 cell adhesion to fibrinogen; format: cell-based; conditions: 100 μM; n = 4
[5] = molecular target: αIIbβ3 ligand-induced binding sites (Homo sapiens, UniProt P05106+P08514); assay: Induction of ligand-induced binding site; format: cell-based; conditions: for PMI-1 binding to platelets, % of amount bound in the presence of eptifibatide: αIIb LIBS mAb PMI-1, untreated 46 ± 5%; for PMI-1 binding to platelets, % of amount bound in the presence of eptifibatide / LIBS1 binding to platelets, % of amount bound in the presence of eptifibatide: eptifibatide = 100%; for AP5 binding to platelets, % of amount bound in the presence of eptifibatide: β3 LIBS mAb AP5, eptifibatide 10 μM = 100%, untreated 7 ± 3%; for LIBS1 binding to platelets, % of amount bound in the presence of eptifibatide: β3 LIBS mAb LIBS1, after 30 min, untreated 22 ± 3%
Outline: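 Flow-based binding of LIBS mAbs to platelets: AP5 (β3 PSI domain), LIBS1 (β3 distal leg) and PMI-1 (αIIb). Net normalized fluorescence was expressed relative to platelets treated with eptifibatide, set as 100%. For AP5 the reference was eptifibatide 10 µM, 30 min at 22°C. Replicates: n=5 for AP5, n=4 for PMI-1.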

normal human platelets = assay: Recruitment of αIIbβ3-dependent patient IgG to drug-pretreated platelets; format: cell-based; conditions: for recruitment of patient IgG to platelets: all 5 tirofiban samples and 13 of 15 eptifibatide samples
Outline: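 Normal platelets were pretreated with test compound, then exposed to sera from patients with tirofiban- (5) or eptifibatide-induced (15) thrombocytopenia. Platelet-bound patient IgG was read as median MFI. Signals were compared with untreated control platelets and with eptifibatide-treated platelets.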

purified αIIbβ3 = purified αIIbβ3 (Homo sapiens, UniProt P05106+P08514); assay: Negative stain EM of αIIbβ3 nanodiscs
αIIbβ3 headpiece [6] = molecular target: T2, αIIbβ3 headpiece (Homo sapiens, UniProt P05106+P08514); assay: Gel filtration of soluble αIIbβ3 headpiece; conditions: for reduction in αIIbβ3 headpiece elution volume: Superdex 200
Target sequence in this assay (P08514 32-652 limits assumed): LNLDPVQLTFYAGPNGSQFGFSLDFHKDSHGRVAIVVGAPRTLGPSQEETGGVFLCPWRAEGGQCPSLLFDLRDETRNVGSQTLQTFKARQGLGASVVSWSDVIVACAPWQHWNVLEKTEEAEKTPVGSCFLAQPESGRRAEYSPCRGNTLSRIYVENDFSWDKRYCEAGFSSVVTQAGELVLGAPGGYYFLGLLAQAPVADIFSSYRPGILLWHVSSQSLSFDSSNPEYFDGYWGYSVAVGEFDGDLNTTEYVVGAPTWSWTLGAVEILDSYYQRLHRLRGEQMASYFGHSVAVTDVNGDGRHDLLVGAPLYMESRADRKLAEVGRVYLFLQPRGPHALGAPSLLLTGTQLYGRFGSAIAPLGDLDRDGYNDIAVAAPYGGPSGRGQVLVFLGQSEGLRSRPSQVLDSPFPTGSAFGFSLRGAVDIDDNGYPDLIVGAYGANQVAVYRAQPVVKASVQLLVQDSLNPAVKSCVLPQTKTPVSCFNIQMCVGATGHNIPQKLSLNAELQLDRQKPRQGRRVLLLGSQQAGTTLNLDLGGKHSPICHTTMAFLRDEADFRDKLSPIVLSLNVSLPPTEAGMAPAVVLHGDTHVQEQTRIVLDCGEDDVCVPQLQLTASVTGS
Target sequence in this assay (P05106 27-498 limits assumed): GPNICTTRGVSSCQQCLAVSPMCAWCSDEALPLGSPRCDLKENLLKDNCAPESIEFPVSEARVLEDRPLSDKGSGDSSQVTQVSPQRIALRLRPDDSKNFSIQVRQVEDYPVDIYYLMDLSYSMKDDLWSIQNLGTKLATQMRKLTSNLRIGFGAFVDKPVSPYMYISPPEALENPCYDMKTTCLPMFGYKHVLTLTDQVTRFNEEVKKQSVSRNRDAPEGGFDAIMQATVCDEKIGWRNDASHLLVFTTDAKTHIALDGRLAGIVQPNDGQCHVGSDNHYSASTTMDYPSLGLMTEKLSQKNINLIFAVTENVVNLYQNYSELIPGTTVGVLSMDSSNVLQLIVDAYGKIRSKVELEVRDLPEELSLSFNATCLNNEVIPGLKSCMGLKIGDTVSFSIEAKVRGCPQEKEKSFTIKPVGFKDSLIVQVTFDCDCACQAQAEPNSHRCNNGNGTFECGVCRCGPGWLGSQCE

αIIbβ3 headpiece [7] = molecular target: T2, αIIbβ3 headpiece; assay: Dynamic light scattering of soluble αIIbβ3 headpiece
Target sequence in this assay (P08514 32-652 limits assumed): as the sequence (P08514 32-652 limits assumed) above
Target sequence in this assay (P05106 27-498 limits assumed): as the sequence (P05106 27-498 limits assumed) above

platelet αIIbβ3 = platelet αIIbβ3 (Homo sapiens, UniProt P05106+P08514); assay: Priming assay: induction of fluorescent fibrinogen binding to platelets; format: cell-based; conditions: for incremental fibrinogen binding: one experiment
recombinant human αIIbβ3 = format: cell-based; conditions: going from 1 to 50 mM Mg2+
Outline: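 CHO-K cells stably expressing human αIIbβ3 were preincubated ±test compound for 30 min at each Mg²⁺ level (1 to 50 mM) plus 1 mM Ca²⁺. They were then exposed to PAC-1 (5 µg/ml) with activating mAb PT25-2 (5 µg/ml) for 30 min at 25°C, stained with PE anti-mouse IgM on ice for 30 min, and analysed by flow cytometry. Read-out was % MFI with vs without drug (n=3); IC50 was compared across Mg²⁺ levels.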

αIIbβ3 [8] = molecular target: T1, αIIbβ3; assay: Platelet adhesion to fibrinogen at different Mg2+ concentrations; format: cell-based; conditions: for IC50: IC50, platelet adhesion to fibrinogen, 1 mM Ca2+, mean ± SD, three experiments
αIIbβ3 [9] = molecular target: T1, αIIbβ3; assay: Platelet aggregation induced by thrombin receptor–activating peptide; format: cell-based; conditions: 20 mM vs 1 mM Mg2+
αIIbβ3 [10] = conditions: 25.6 mg/kg; cited from earlier work
hαIIb/mβ3 = hαIIb/mβ3 (UniProt O54890+P08514); assay: Aggregation of platelets from a mouse expressing human αIIb and mouse β3; format: cell-based
[11] = pKa by titration in water; format: physicochemical
αIIbβ3 headpiece [12] = molecular target: T2, αIIbβ3 headpiece; assay: X-ray crystallography of RUC-2–αIIbβ3 headpiece complex; conditions: determined by x-ray crystallography, PDB code 3T3M
[13] = 100 μM, first reactive eptifibatide-patient serum
[14] = read-out: inhibition of platelet adhesion to fibrinogen

T1 sequence (P08514 32-887 limits assumed): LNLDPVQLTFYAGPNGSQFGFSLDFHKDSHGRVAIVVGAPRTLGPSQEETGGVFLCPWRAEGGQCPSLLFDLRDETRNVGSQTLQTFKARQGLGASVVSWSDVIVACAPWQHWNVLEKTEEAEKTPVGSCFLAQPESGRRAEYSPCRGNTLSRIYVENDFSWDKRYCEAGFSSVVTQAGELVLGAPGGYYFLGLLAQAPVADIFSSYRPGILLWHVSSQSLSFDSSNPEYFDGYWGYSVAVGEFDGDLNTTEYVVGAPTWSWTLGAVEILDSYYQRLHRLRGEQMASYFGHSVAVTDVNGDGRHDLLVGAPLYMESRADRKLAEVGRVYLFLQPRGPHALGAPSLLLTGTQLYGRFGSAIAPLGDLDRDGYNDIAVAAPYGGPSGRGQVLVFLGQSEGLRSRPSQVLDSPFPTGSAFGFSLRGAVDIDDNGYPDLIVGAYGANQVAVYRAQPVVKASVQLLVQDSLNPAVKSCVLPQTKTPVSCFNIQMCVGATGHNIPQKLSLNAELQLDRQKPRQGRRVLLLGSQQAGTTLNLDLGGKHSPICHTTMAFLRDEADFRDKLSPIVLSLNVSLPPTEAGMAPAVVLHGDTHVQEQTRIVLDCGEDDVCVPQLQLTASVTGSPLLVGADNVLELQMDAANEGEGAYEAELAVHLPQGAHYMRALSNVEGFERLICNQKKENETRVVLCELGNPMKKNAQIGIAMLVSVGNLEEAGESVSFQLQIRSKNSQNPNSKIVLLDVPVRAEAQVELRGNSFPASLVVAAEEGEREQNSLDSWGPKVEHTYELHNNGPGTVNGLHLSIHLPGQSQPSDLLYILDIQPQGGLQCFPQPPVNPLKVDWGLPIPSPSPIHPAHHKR
T1 sequence (P08514 891-1039 partner limits assumed): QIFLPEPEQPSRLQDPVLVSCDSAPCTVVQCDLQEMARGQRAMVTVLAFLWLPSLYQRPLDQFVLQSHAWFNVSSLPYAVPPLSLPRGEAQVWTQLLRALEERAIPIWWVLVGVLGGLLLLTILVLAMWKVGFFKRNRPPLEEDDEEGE
T1 sequence (P05106 27-788): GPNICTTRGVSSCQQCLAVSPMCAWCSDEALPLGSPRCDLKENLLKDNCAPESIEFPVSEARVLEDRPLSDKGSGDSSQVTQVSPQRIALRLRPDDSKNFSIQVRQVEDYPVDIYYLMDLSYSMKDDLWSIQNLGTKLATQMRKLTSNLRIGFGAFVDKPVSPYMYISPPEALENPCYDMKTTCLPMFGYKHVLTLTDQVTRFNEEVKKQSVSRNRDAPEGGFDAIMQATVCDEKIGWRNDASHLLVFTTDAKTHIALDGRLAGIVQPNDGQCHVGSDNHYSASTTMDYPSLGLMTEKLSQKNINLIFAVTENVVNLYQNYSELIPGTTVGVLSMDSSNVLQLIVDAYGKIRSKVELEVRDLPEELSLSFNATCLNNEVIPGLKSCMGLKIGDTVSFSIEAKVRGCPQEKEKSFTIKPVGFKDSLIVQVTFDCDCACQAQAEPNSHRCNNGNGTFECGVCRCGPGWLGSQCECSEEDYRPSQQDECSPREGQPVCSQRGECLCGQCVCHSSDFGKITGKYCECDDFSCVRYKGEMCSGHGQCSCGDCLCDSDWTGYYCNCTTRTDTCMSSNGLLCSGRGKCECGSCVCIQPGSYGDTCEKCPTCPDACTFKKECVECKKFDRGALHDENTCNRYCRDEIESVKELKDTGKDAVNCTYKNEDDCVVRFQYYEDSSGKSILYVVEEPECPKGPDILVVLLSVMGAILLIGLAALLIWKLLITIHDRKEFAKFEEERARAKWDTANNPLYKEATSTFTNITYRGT
Sequence of platelet αIIbβ3 (P08514 32-887 limits assumed): as the sequence (P08514 32-887 limits assumed) above
Sequence of platelet αIIbβ3 (P08514 891-1039 partner limits assumed): as the sequence (P08514 891-1039 partner limits assumed) above
Sequence of platelet αIIbβ3 (P05106 27-788): as the sequence (P05106 27-788) above

Molecule: 10E5: anti-αIIbβ3 (αIIbβ3-specific) mAb
inhibition of platelet adhesion/aggregation to collagen ([1]; mAb, concentration not given): ~ 30%

Molecule: CCc1nn2c(=O)cc(N3CCNCC3)nc2s1 [RUC-1, reference compound]
inhibition of platelet adhesion to fibrinogen (αIIbβ3 [2]; 10 μM): 22 ± 8%
inhibition of platelet adhesion to fibrinogen (αIIbβ3 [2]; 30 μM): 38 ± 10%
inhibition of platelet adhesion to fibrinogen (αIIbβ3 [2]; 100 μM): 70 ± 15%
inhibition of human platelet aggregation (αIIbβ3 [3]; 100 μM): nearly completely inhibited
IC50 (αIIbβ3 [3]; read-out: IC50, ADP-induced platelet aggregation, citrated PRP, ADP 5 μM, initial slope): 9.7 ± 1 µM
inhibition of mouse platelet aggregation induced by ADP (mouse platelets; 100 μM): did not inhibit
inhibition of rat platelet aggregation induced by ADP (rat platelets; 100 μM): did not inhibit
inhibition of adhesion of HEK293 cells expressing αVβ3 to vitronectin (αVβ3; 100 μM, n = 4): 5 ± 7%
inhibition of adhesion of HEK293 cells expressing αIIbβ3 to fibrinogen (αIIbβ3 [4]): 55 ± 5%
PMI-1 binding to platelets, % of amount bound in the presence of eptifibatide [5]: 73 ± 9%
AP5 binding to platelets, % of amount bound in the presence of eptifibatide [5]: 10 ± 4%
LIBS1 binding to platelets, % of amount bound in the presence of eptifibatide [5]: 18 ± 2%
recruitment of patient IgG to platelets (normal human platelets; 100 μM): Neither RUC-1 nor RUC-2 induced recruitment of patient IgG
MFI increase as % of value with eptifibatide-treated platelets (normal human platelets; [13]): 13%
median MFI relative to control platelets (normal human platelets; [13]): 6.8 times
recognition of pretreated platelets by patient serum (normal human platelets; 100 μM, second reactive eptifibatide-patient serum): but not RUC-1
shift of NIL value distribution of αIIbβ3 nanodiscs (purified αIIbβ3; up to 100 μM, P = 0.23): neither RUC-1 at concentrations up to 100 μM nor RUC-2 at concentrations up to 10 μM produced a significant shift
increase in Stokes radius, gel filtration (αIIbβ3 headpiece [6]; 500 μM (near-saturating)): little or no increases
reduction in αIIbβ3 headpiece elution volume (αIIbβ3 headpiece [6]; 500 μM (near-saturating)): 0.03 mL
increase in Stokes radius, DLS (αIIbβ3 headpiece [7]; 500 μM (near-saturating)): 0.08 nm
incremental fibrinogen binding (platelet αIIbβ3; 100 μM): 2%
increase of IC50 for PAC-1 binding (recombinant human αIIbβ3): ~ 6%
increase in IC50 at higher Mg2+ concentrations, platelet adhesion to fibrinogen (αIIbβ3 [8]; compared with RUC-2): Neither RUC-1 nor tirofiban showed a comparable increase in IC50
inhibitory effect on SFLLRN-induced platelet aggregation (αIIbβ3 [9]; 100 μM): much less evident
antithrombotic effects in murine models in large and small blood vessels (αIIbβ3 [10]): has antithrombotic effects

inhibition at 10 µM (αIIbβ3 [2]; [14]): 66 ± 10%
inhibition at 30 µM (αIIbβ3 [2]; [14]): 80 ± 13%
inhibition at 100 µM (αIIbβ3 [2]; [14]): 83 ± 7%
IC50 (αIIbβ3 [3]): 0.22 µM
inhibition of human platelet aggregation (αIIbβ3 [3]; 1 μM): nearly completely inhibited
inhibition of aggregation of hαIIb/mβ3 mouse platelets (hαIIb/mβ3): essentially completely inhibited
PMI-1 binding to platelets, % of amount bound in the presence of eptifibatide [5]: 82 ± 13%
AP5 binding to platelets, % of amount bound in the presence of eptifibatide [5]: 18 ± 5%
LIBS1 binding to platelets, % of amount bound in the presence of eptifibatide [5]: 21 ± 3%
increase in Stokes radius, gel filtration (αIIbβ3 headpiece [6]; 100 μM (near-saturating)): little or no increases
reduction in αIIbβ3 headpiece elution volume (αIIbβ3 headpiece [6]; 100 μM (near-saturating)): 0.07 mL
increase in Stokes radius, DLS (αIIbβ3 headpiece [7]; 100 μM (near-saturating)): 0.16 nm
incremental fibrinogen binding (platelet αIIbβ3; 1 μM): did not produce any incremental binding
fibrinogen binding to platelets (priming) (platelet αIIbβ3; 5 μM): did not increase the fibrinogen binding
increase of IC50 for PAC-1 binding (recombinant human αIIbβ3; 1 mM Ca2+, activating mAb PT25-2): ~ 3.9 fold
IC50 (αIIbβ3 [8]; 1 mM Mg2+): 290 ± 100 nM
IC50 (αIIbβ3 [8]; 20 mM Mg2+): 910 ± 210 nM
IC50 (αIIbβ3 [8]; 50 mM Mg2+): 1300 ± 350 nM
decrease in affinity, platelet adhesion to fibrinogen (αIIbβ3 [8]; going from 1 to 50 mM Mg2+): ~ 80%
increase in IC50, platelet adhesion to fibrinogen (αIIbβ3 [8]; going from 1 to 50 mM Mg2+): ~ 4.5 fold
inhibitory effect on SFLLRN-induced platelet aggregation (αIIbβ3 [9]; 1 μM): clearly attenuated
pKa ([11]; pKa 1 (primary amine)): 6.41
pKa ([11]; pKa 2 (piperazine nitrogen)): 8.08
Molecule: NCC(=O)Nc1cccc(-c2nn3c(=O)cc(N4CCNCC4)nc3s2)c1 [RUC-2, 2-amino-N-(3-(5-oxo-7-(piperazin-1-yl)-5H-[1,3,4]thiadiazolo[3,2-a]pyrimidin-2-yl)phenyl)acetamide]
αIIbβ3-dependent platelet adhesion to fibrinogen in a screening assay (αIIbβ3 [2]): RUC-2 inhibited αIIbβ3-dependent platelet adhesion to fibrinogen in a screening assay and αIIbβ3-dependent platelet aggregation. It was found to bind to the target via x-ray crystallography (PDB code 3T3M).
αIIbβ3-dependent platelet aggregation (αIIbβ3 [3]): RUC-2 inhibited αIIbβ3-dependent platelet adhesion to fibrinogen in a screening assay and αIIbβ3-dependent platelet aggregation. It was found to bind to the target via x-ray crystallography (PDB code 3T3M).
inhibition of mouse platelet aggregation induced by ADP (mouse platelets; 1 μM): did not inhibit
inhibition of rat platelet aggregation induced by ADP (rat platelets; 1 μM): did not inhibit
inhibition of platelet adhesion/aggregation to collagen ([1]; 1 to 100 μM): ~ 30%
further inhibition of adhesion/aggregation to collagen ([1]; RUC-2 combined with anti-αIIbβ3 antibody 10E5): did not further inhibit
platelet adhesion to collagen, microscopic analysis ([1]; decreased recruitment of additional platelets to adherent platelets): did not decrease platelet adhesion to collagen
effect on αVβ3-mediated cell adhesion to vitronectin (αVβ3): RUC-2 had minimal effect on αVβ3-mediated cell adhesion to vitronectin.
recruitment of patient IgG to platelets (normal human platelets; 3.9 μM): Neither RUC-1 nor RUC-2 induced recruitment of patient IgG
MFI increase as % of value with eptifibatide-treated platelets (normal human platelets; 3.9 μM, first reactive eptifibatide-patient serum): 8%
reduction in affinity (PAC-1 binding) (recombinant human αIIbβ3): ~75%
mechanism of inhibition (αIIbβ3 headpiece [12]): Orthosteric inhibition at the RGD binding domain as determined by x-ray crystallography

incremental fibrinogen binding (platelet αIIbβ3; 1 μM): 34%
Molecule: N=C(N)NCCCC[C@@H]1NC(=O)CCSSC[C@@H](C(N)=O)NC(=O)[C@@H]2CCCN2C(=O)[C@H](Cc2c[nH]c3ccccc23)NC(=O)[C@H](CC(=O)O)NC(=O)CNC1=O [eptifibatide] ([Mpa][hArg]GDWPC-NH2; disulfide 1-7 (inferred))
shift of NIL value distribution of αIIbβ3 nanodiscs (purified αIIbβ3; dose-dependent, P < 0.001): shifted the distribution in a dose-dependent manner

inhibition at 10 µM (αIIbβ3 [2]; [14]): 87 ± 9%
increase in Stokes radius, gel filtration (αIIbβ3 headpiece [6]; 56 μM (near-saturating)): 0.4 nm
reduction in αIIbβ3 headpiece elution volume (αIIbβ3 headpiece [6]; 56 μM (near-saturating)): 0.38 mL
increase in Stokes radius, DLS (αIIbβ3 headpiece [7]; 56 μM (near-saturating)): 0.45 nm
incremental fibrinogen binding (platelet αIIbβ3; 0.5 μM): 17%
change of IC50 for PAC-1 binding (recombinant human αIIbβ3): completely unchanged
Molecule: CCCCS(=O)(=O)N[C@@H](Cc1ccc(OCCCCC2CCNCC2)cc1)C(=O)O [tirofiban]
recruitment of patient IgG (normal human platelets; the two eptifibatide-treated patient samples reactive with RUC compounds): able to recruit patient IgG

incremental fibrinogen binding (platelet αIIbβ3; 100 μM): 36%
Molecule: RGDS
